Data taken from ChEMBL document CHEMBL1127661, “Synthesis of 2-methyl-(Z)-4-(phenylimino)naphth[2,3-d]oxazol-9-one , a monoimine quinone with selective cytotoxicity toward cancer cells” (1994).

How the values were obtained:
Tumor Cell line [1] = experiment: In vitro inhibition of cell growth; format: functional, Homo sapiens
Tumor Cell line [2] = experiment: Concentration which reduces cell growth to level at the start of the experiment was reported as the mean graph medium for all the cell lines tested in vitro conditions; format: functional, Homo sapiens
Procedure, shortened: (§1)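 NCI in vitro screen covering about 60 human cell lines from eight solid tumour types and leukaemia. Results were derived from dose-response curves. TGI is the concentration that holds cell growth at the level present at the start of the experiment. Values are given as log molar concentration. The mean graph midpoint (MG-MID) is the average across all cell lines tested, with a range of TGI values.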

Hs-578T [3] = experiment: In vitro tumor cell growth inhibition was reported as the concentration that reduces HS 578T breast cancer cell growth to 50% of level at the start experiment.; format: functional; conditions: Homo sapiens, read-out: Log LC50 (the source's name) (converted)
Procedure, shortened: (§2)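 Tested in the NCI in vitro anticancer screen, which covers about 60 human cell lines from eight solid-tumour types and leukaemia. Values were read from dose-response curves as log molar concentration. The endpoint is the concentration that reduces cell growth to 50% of the level at the start of the experiment (LC50).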

M14 [4] = experiment: In vitro tumor cell growth inhibition was reported as the concentration that reduces M14 melanoma cell growth to 50% of level at the start experiment.; format: functional; conditions: Homo sapiens, read-out: Log LC50 (the source's name) (converted); procedure, shortened: as §2
MDA-N [5] = experiment: In vitro tumor cell growth inhibition was reported as the concentration that reduces MDA-N breast cancer cell growth to 50% of level at the start experiment.; format: functional; conditions: Homo sapiens, read-out: Log LC50 (the source's name) (converted); procedure, shortened: as §2
SK-MEL-5 [6] = experiment: In vitro tumor cell growth inhibition was reported as the concentration that reduces SK-MEL-5 melanoma cell growth to 50% of level at the start experiment.; format: functional; conditions: Homo sapiens, read-out: Log LC50 (the source's name) (converted); procedure, shortened: as §2
LOX IMVI [7] = experiment: In vitro tumor cell growth inhibition was reported as the concentration that reduces LOXIMVI melanoma cell growth to level at the start experiment.; format: functional, Homo sapiens; procedure, shortened: as §1
BT-549 [8] = experiment: In vitro tumor cell growth inhibition was reported as the concentration that reduces BT-549 breast cancer cell growth to level at the start experiment.; format: functional, Homo sapiens; procedure, shortened: as §1
SK-MEL-2 [9] = experiment: In vitro tumor cell growth inhibition was reported as the concentration that reduces SK-MEL-2 melanoma cell growth to 50% of level at the start experiment.; format: functional; conditions: Homo sapiens, read-out: Log LC50 (the source's name) (converted); procedure, shortened: as §2
MDA-N [10] = experiment: In vitro tumor cell growth inhibition was reported as the concentration that reduces MDA-N breast cancer cell growth to level at the start experiment.; format: functional, Homo sapiens; procedure, shortened: as §1
MCF7 [11] = experiment: In vitro tumor cell growth inhibition was reported as the concentration that reduces MCF-7 breast cancer cell growth to level at the start experiment.; format: functional, Homo sapiens; procedure, shortened: as §1
SK-MEL-5 [12] = experiment: In vitro tumor cell growth inhibition was reported as the concentration that reduces SK-MEL-5 melanoma cell growth to level at the start experiment.; format: functional, Homo sapiens; procedure, shortened: as §1
MDA-MB-231 [13] = experiment: In vitro tumor cell growth inhibition was reported as the concentration that reduces MDA-MB-231/ATCC breast cancer cell growth to 50% of level at the start experiment..; format: functional; conditions: Homo sapiens, read-out: Log LC50 (the source's name) (converted); procedure, shortened: as §2
BT-549 [14] = experiment: In vitro tumor cell growth inhibition was reported as the concentration that reduces BT-549 breast cancer cell growth to 50% of level at the start experiment.; format: functional; conditions: Homo sapiens, read-out: Log LC50 (the source's name) (converted); procedure, shortened: as §2
MDA-MB-231 [15] = experiment: In vitro tumor cell growth inhibition was reported as the concentration that reduces MDA-MB-231/ATCC breast cancer cell growth to level at the start experiment.; format: functional, Homo sapiens; procedure, shortened: as §1
MDA-MB-435 [16] = experiment: In vitro tumor cell growth inhibition was reported as the concentration that reduces MDA-MB-435 breast cancer cell growth to 50% of level at the start experiment.; format: functional; conditions: Homo sapiens, read-out: Log LC50 (the source's name) (converted); procedure, shortened: as §2
SK-MEL-2 [17] = experiment: In vitro tumor cell growth inhibition was reported as the concentration that reduces SK-MEL-2 melanoma cell growth to level at the start experiment.; format: functional, Homo sapiens; procedure, shortened: as §1
Hs-578T [18] = experiment: In vitro tumor cell growth inhibition was reported as the concentration that reduces HS 578T breast cancer cell growth to level at the start experiment.; format: functional, Homo sapiens; procedure, shortened: as §1
M14 [19] = experiment: In vitro tumor cell growth inhibition was reported as the concentration that reduces M14 melanoma cell growth to level at the start experiment.; format: functional, Homo sapiens; procedure, shortened: as §1
Malme-3M [20] = experiment: In vitro tumor cell growth inhibition was reported as the concentration that reduces MALME-3M melanoma cell growth to 50% of level at the start experiment.; format: functional; conditions: Homo sapiens, read-out: Log LC50 (the source's name) (converted); procedure, shortened: as §2
T47D [21] = experiment: In vitro tumor cell growth inhibition was reported as the concentration that reduces T-47D breast cancer cell growth to 50% of level at the start experiment.; format: functional; conditions: Homo sapiens, read-out: Log LC50 (the source's name) (converted); procedure, shortened: as §2
T47D [22] = experiment: In vitro tumor cell growth inhibition was reported as the concentration that reduces T-47D breast cancer cell growth to level at the start experiment.; format: functional, Homo sapiens; procedure, shortened: as §1
Malme-3M [23] = experiment: In vitro tumor cell growth inhibition was reported as the concentration that reduces MALME-3M melanoma cell growth to level at the start experiment.; format: functional, Homo sapiens; procedure, shortened: as §1
MCF7 [24] = experiment: In vitro tumor cell growth inhibition was reported as the concentration that reduces MCF-7 breast cancer cell growth to 50% of level at the start experiment.; format: functional; conditions: Homo sapiens, read-out: Log LC50 (the source's name) (converted); procedure, shortened: as §2
MDA-MB-435 [25] = experiment: In vitro tumor cell growth inhibition was reported as the concentration that reduces MDA-MB-435 breast cancer cell growth to level at the start experiment.; format: functional, Homo sapiens; procedure, shortened: as §1
LOX IMVI [26] = experiment: In vitro tumor cell growth inhibition was reported as the concentration that reduces LOXIMVI melanoma cell growth to 50% of level at the start experiment.; format: functional; conditions: Homo sapiens, read-out: Log LC50 (the source's name) (converted); procedure, shortened: as §2

`Cc1nc2c(o1)/C(=N\c1ccccc1)c1ccccc1C2=O` was tested, and the Range (Tumor Cell line [1]) was 1.44 and the Log concentration (Tumor Cell line [2]) was -4.62.
`Cc1nc2c(o1)/C(=N\c1ccccc1)c1ccccc1/C2=N/c1ccccc1` gave a Range (Tumor Cell line [1]) of 0.49 and a Log concentration (Tumor Cell line [2]) of -4.02.
`Cc1nc2c(o1)C(=O)c1ccccc1/C2=N/c1ccccc1` was tested, and the CC50 (Hs-578T [3]) was greater than 100 µM, the CC50 (M14 [4]) was 3.98 µM and the Range (Tumor Cell line [1]) was 2.02. The CC50 (MDA-N [5]) was 3.16 µM, the CC50 (SK-MEL-5 [6]) was 5.01 µM and the Log concentration (LOX IMVI [7]) was -5.6. It also gave a Log concentration (BT-549 [8]) of -5.5, a Log concentration (Tumor Cell line [2]) of -5.13 and a CC50 (SK-MEL-2 [9]) of 6.31 µM. The Log concentration (MDA-N [10]) was -6, the Log concentration (MCF7 [11]) was -5.3 and the Log concentration (SK-MEL-5 [12]) was -5.6. The CC50 (MDA-MB-231 [13]) was greater than 100 µM, the CC50 (BT-549 [14]) was 6.31 µM and the Log concentration (MDA-MB-231 [15]) was -4.7. For the same compound, the CC50 (MDA-MB-435 [16]) was 3.16 µM, the Log concentration (SK-MEL-2 [17]) was -5.6 and the Log concentration (Hs-578T [18]) was -5.3. The Log concentration (M14 [19]) was -5.9, the CC50 (Malme-3M [20]) was 5.01 µM and the CC50 (T47D [21]) was greater than 100 µM. For the same compound, the Log concentration (T47D [22]) was -5.1, the Log concentration (Malme-3M [23]) was -5.6 and the CC50 (MCF7 [24]) was greater than 100 µM. The Log concentration (MDA-MB-435 [25]) was -6 and the CC50 (LOX IMVI [26]) was 6.31 µM.
